{"source": "ChEMBL document CHEMBL5724801", "about": "“EUbOPEN Chemogenomics Library - Multiplex” (2024)", "key": {"HEK-293T": {"tested_on": "HEK-293T", "assay": "Multiplex assay against HEK293T", "type": "toxicity, cell-based", "conditions": "human", "how_it_was_run": "(§1)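 With compound added, live cells were imaged on a CQ1 microscope at 37°C and 5% CO2; staining with Hoechst33342, BioTracker Green Microtubule Cytoskeleton Dye, MitoTracker Red and Annexin V Alexa Fluor 680 had been done at seeding. The CellPathfinder machine-learning gating scheme split cells into Hoechst high-intensity objects or normal cells, normal cells into healthy, pyknosed or fragmented nuclei, and pyknosed cells into mitotic or apoptotic. The tubulin, mitochondrial-mass and membrane-permeability phenotypes are per cents of healthy-nucleus cells.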"}, "U2OS": {"tested_on": "U2OS", "assay": "Multiplex assay against U2OS", "type": "toxicity, cell-based", "conditions": "human", "how_it_was_run": "as §1"}, "[1]": {"conditions": "24 h, 10 µM, compound concentration 10 uM"}, "[2]": {"conditions": "48 h, 1 µM, compound concentration 1 uM"}, "[3]": {"conditions": "48 h, 10 µM, compound concentration 10 uM"}, "[4]": {"conditions": "12 h, 1 µM, compound concentration 1 uM"}, "[5]": {"conditions": "12 h, 10 µM, compound concentration 10 uM"}, "[6]": {"conditions": "24 h, 1 µM, compound concentration 1 uM"}}, "note": "“And” between values parts separate entries of the source, which are not always exact repeats. Identical values can stand only once.", "data": [{"smiles": "N[C@](CC1c2ccccc2Oc2ccccc21)(C(=O)O)[C@H]1C[C@@H]1C(=O)O", "values": [{"measurement": "Population Apoptotic (%)", "setting": "HEK-293T; [1]", "value": "29% and 40%"}, {"measurement": "Population Fragmented Nuclei (%)", "setting": "HEK-293T; [1]", "value": "10% and 6%"}, {"measurement": "Population Healthy Nuclei (%)", "setting": "HEK-293T; [1]", "value": "79% and 82%"}, {"measurement": "Population Hoechst High Intensity Objects (%)", "setting": "HEK-293T; [1]", "value": 5, "unit": "%"}, {"measurement": "Population Membrane Permeable-Phenotype (%)", "setting": "HEK-293T; [1]", "value": 0, "unit": "%"}, {"measurement": "Population Mitochondria Different-Phenotype (%)", "setting": "HEK-293T; [1]", "value": "30% and 41%"}, {"measurement": "Population Mitotic Cells (%)", "setting": "HEK-293T; [1]", "value": "70% and 59%"}, {"measurement": "Population Normal (%)", "setting": "HEK-293T; [1]", "value": 94, "unit": "%"}, {"measurement": "Population Pyknosed Nuclei (%)", "setting": "HEK-293T; [1]", "value": "10% and 11%"}, {"measurement": "Population Tubulin-Different-Phenotype (%)", "setting": "HEK-293T; [1]", "value": "17% and 16%"}, {"measurement": "Total Cell Count", "setting": "HEK-293T; [1]", "value": "510 and 471"}, {"measurement": "Population Apoptotic (%)", "setting": "HEK-293T; [2]", "value": "12% and 17%"}, {"measurement": "Population Fragmented Nuclei (%)", "setting": "HEK-293T; [2]", "value": "11% and 12%"}, {"measurement": "Population Healthy Nuclei (%)", "setting": "HEK-293T; [2]", "value": "80% and 81%"}, {"measurement": "Population Hoechst High Intensity Objects (%)", "setting": "HEK-293T; [2]", "value": "2% and 1%"}, {"measurement": "Population Membrane Permeable-Phenotype (%)", "setting": "HEK-293T; [2]", "value": "2% and 0%"}, {"measurement": "Population Mitochondria Different-Phenotype (%)", "setting": "HEK-293T; [2]", "value": "15% and 17%"}, {"measurement": "Population Mitotic Cells (%)", "setting": "HEK-293T; [2]", "value": "87% and 82%"}, {"measurement": "Population Normal (%)", "setting": "HEK-293T; [2]", "value": "97% and 98%"}, {"measurement": "Population Pyknosed Nuclei (%)", "setting": "HEK-293T; [2]", "value": "7% and 6%"}, {"measurement": "Population Tubulin-Different-Phenotype (%)", "setting": "HEK-293T; [2]", "value": "13% and 10%"}, {"measurement": "Total Cell Count", "setting": "HEK-293T; [2]", "value": "1040 and 654"}, {"measurement": "Population Apoptotic (%)", "setting": "HEK-293T; [3]", "value": "28% and 42%"}, {"measurement": "Population Fragmented Nuclei (%)", "setting": "HEK-293T; [3]", "value": 13, "unit": "%"}, {"measurement": "Population Healthy Nuclei (%)", "setting": "HEK-293T; [3]", "value": "78% and 80%"}, {"measurement": "Population Hoechst High Intensity Objects (%)", "setting": "HEK-293T; [3]", "value": "2% and 4%"}, {"measurement": "Population Membrane Permeable-Phenotype (%)", "setting": "HEK-293T; [3]", "value": 0, "unit": "%"}, {"measurement": "Population Mitochondria Different-Phenotype (%)", "setting": "HEK-293T; [3]", "value": "17% and 25%"}, {"measurement": "Population Mitotic Cells (%)", "setting": "HEK-293T; [3]", "value": "71% and 57%"}, {"measurement": "Population Normal (%)", "setting": "HEK-293T; [3]", "value": "97% and 95%"}, {"measurement": "Population Pyknosed Nuclei (%)", "setting": "HEK-293T; [3]", "value": "8% and 6%"}, {"measurement": "Population Tubulin-Different-Phenotype (%)", "setting": "HEK-293T; [3]", "value": "8% and 12%"}, {"measurement": "Total Cell Count", "setting": "HEK-293T; [3]", "value": "789 and 687"}, {"measurement": "Population Apoptotic (%)", "setting": "U2OS; [4]", "value": "80% and 72%"}, {"measurement": "Population Fragmented Nuclei (%)", "setting": "U2OS; [4]", "value": "22% and 10%"}, {"measurement": "Population Healthy Nuclei (%)", "setting": "U2OS; [4]", "value": "67% and 79%"}, {"measurement": "Population Hoechst High Intensity Objects (%)", "setting": "U2OS; [4]", "value": 1, "unit": "%"}, {"measurement": "Population Membrane Permeable-Phenotype (%)", "setting": "U2OS; [4]", "value": "6% and 1%"}, {"measurement": "Population Mitochondria Different-Phenotype (%)", "setting": "U2OS; [4]", "value": "2% and 8%"}, {"measurement": "Population Mitotic Cells (%)", "setting": "U2OS; [4]", "value": "20% and 27%"}, {"measurement": "Population Normal (%)", "setting": "U2OS; [4]", "value": 98, "unit": "%"}, {"measurement": "Population Pyknosed Nuclei (%)", "setting": "U2OS; [4]", "value": 9, "unit": "%"}, {"measurement": "Population Tubulin-Different-Phenotype (%)", "setting": "U2OS; [4]", "value": "4% and 3%"}, {"measurement": "Total Cell Count", "setting": "U2OS; [4]", "value": "218 and 114"}, {"measurement": "Population Apoptotic (%)", "setting": "U2OS; [5]", "value": "84% and 83%"}, {"measurement": "Population Fragmented Nuclei (%)", "setting": "U2OS; [5]", "value": "18% and 19%"}, {"measurement": "Population Healthy Nuclei (%)", "setting": "U2OS; [5]", "value": "72% and 76%"}, {"measurement": "Population Hoechst High Intensity Objects (%)", "setting": "U2OS; [5]", "value": "3% and 0%"}, {"measurement": "Population Membrane Permeable-Phenotype (%)", "setting": "U2OS; [5]", "value": "5% and 7%"}, {"measurement": "Population Mitochondria Different-Phenotype (%)", "setting": "U2OS; [5]", "value": "3% and 0%"}, {"measurement": "Population Mitotic Cells (%)", "setting": "U2OS; [5]", "value": 16, "unit": "%"}, {"measurement": "Population Normal (%)", "setting": "U2OS; [5]", "value": "96% and 100%"}, {"measurement": "Population Pyknosed Nuclei (%)", "setting": "U2OS; [5]", "value": "8% and 4%"}, {"measurement": "Population Tubulin-Different-Phenotype (%)", "setting": "U2OS; [5]", "value": 2, "unit": "%"}, {"measurement": "Total Cell Count", "setting": "U2OS; [5]", "value": "295 and 141"}, {"measurement": "Population Apoptotic (%)", "setting": "U2OS; [6]", "value": "78% and 63%"}, {"measurement": "Population Fragmented Nuclei (%)", "setting": "U2OS; [6]", "value": "20% and 14%"}, {"measurement": "Population Healthy Nuclei (%)", "setting": "U2OS; [6]", "value": "70% and 77%"}, {"measurement": "Population Hoechst High Intensity Objects (%)", "setting": "U2OS; [6]", "value": "1% and 0%"}, {"measurement": "Population Membrane Permeable-Phenotype (%)", "setting": "U2OS; [6]", "value": "1% and 4%"}, {"measurement": "Population Mitochondria Different-Phenotype (%)", "setting": "U2OS; [6]", "value": "1% and 5%"}, {"measurement": "Population Mitotic Cells (%)", "setting": "U2OS; [6]", "value": "21% and 36%"}, {"measurement": "Population Normal (%)", "setting": "U2OS; [6]", "value": "98% and 99%"}, {"measurement": "Population Pyknosed Nuclei (%)", "setting": "U2OS; [6]", "value": 8, "unit": "%"}, {"measurement": "Population Tubulin-Different-Phenotype (%)", "setting": "U2OS; [6]", "value": "1% and 2%"}, {"measurement": "Total Cell Count", "setting": "U2OS; [6]", "value": "272 and 137"}, {"measurement": "Population Apoptotic (%)", "setting": "U2OS; [1]", "value": "80% and 81%"}, {"measurement": "Population Fragmented Nuclei (%)", "setting": "U2OS; [1]", "value": "13% and 15%"}, {"measurement": "Population Healthy Nuclei (%)", "setting": "U2OS; [1]", "value": "79% and 77%"}, {"measurement": "Population Hoechst High Intensity Objects (%)", "setting": "U2OS; [1]", "value": "3% and 0%"}, {"measurement": "Population Membrane Permeable-Phenotype (%)", "setting": "U2OS; [1]", "value": "3% and 8%"}, {"measurement": "Population Mitochondria Different-Phenotype (%)", "setting": "U2OS; [1]", "value": "3% and 1%"}, {"measurement": "Population Mitotic Cells (%)", "setting": "U2OS; [1]", "value": "20% and 18%"}, {"measurement": "Population Normal (%)", "setting": "U2OS; [1]", "value": "96% and 99%"}, {"measurement": "Population Pyknosed Nuclei (%)", "setting": "U2OS; [1]", "value": "7% and 6%"}, {"measurement": "Population Tubulin-Different-Phenotype (%)", "setting": "U2OS; [1]", "value": "1% and 3%"}, {"measurement": "Total Cell Count", "setting": "U2OS; [1]", "value": "365 and 164"}, {"measurement": "Population Apoptotic (%)", "setting": "U2OS; [2]", "value": "89% and 85%"}, {"measurement": "Population Fragmented Nuclei (%)", "setting": "U2OS; [2]", "value": "14% and 16%"}, {"measurement": "Population Healthy Nuclei (%)", "setting": "U2OS; [2]", "value": "75% and 72%"}, {"measurement": "Population Hoechst High Intensity Objects (%)", "setting": "U2OS; [2]", "value": "2% and 1%"}, {"measurement": "Population Membrane Permeable-Phenotype (%)", "setting": "U2OS; [2]", "value": "3% and 5%"}, {"measurement": "Population Mitochondria Different-Phenotype (%)", "setting": "U2OS; [2]", "value": "1% and 3%"}, {"measurement": "Population Mitotic Cells (%)", "setting": "U2OS; [2]", "value": "10% and 15%"}, {"measurement": "Population Normal (%)", "setting": "U2OS; [2]", "value": "97% and 98%"}, {"measurement": "Population Pyknosed Nuclei (%)", "setting": "U2OS; [2]", "value": "9% and 10%"}, {"measurement": "Population Tubulin-Different-Phenotype (%)", "setting": "U2OS; [2]", "value": "1% and 4%"}, {"measurement": "Total Cell Count", "setting": "U2OS; [2]", "value": "403 and 190"}, {"measurement": "Population Apoptotic (%)", "setting": "U2OS; [3]", "value": "90% and 81%"}, {"measurement": "Population Fragmented Nuclei (%)", "setting": "U2OS; [3]", "value": "15% and 12%"}, {"measurement": "Population Healthy Nuclei (%)", "setting": "U2OS; [3]", "value": "77% and 78%"}, {"measurement": "Population Hoechst High Intensity Objects (%)", "setting": "U2OS; [3]", "value": "1% and 0%"}, {"measurement": "Population Membrane Permeable-Phenotype (%)", "setting": "U2OS; [3]", "value": "4% and 7%"}, {"measurement": "Population Mitochondria Different-Phenotype (%)", "setting": "U2OS; [3]", "value": "3% and 1%"}, {"measurement": "Population Mitotic Cells (%)", "setting": "U2OS; [3]", "value": "10% and 18%"}, {"measurement": "Population Normal (%)", "setting": "U2OS; [3]", "value": "98% and 100%"}, {"measurement": "Population Pyknosed Nuclei (%)", "setting": "U2OS; [3]", "value": "7% and 9%"}, {"measurement": "Population Tubulin-Different-Phenotype (%)", "setting": "U2OS; [3]", "value": "2% and 3%"}, {"measurement": "Total Cell Count", "setting": "U2OS; [3]", "value": "554 and 238"}]}]}
